# Bioassay records as filed in PubChem BioAssay.
# The list is not random: actives were taken first. Their share in the collection is about 7.9%.
# SF1 activator – SF-1 (human) activation. Q13285. CHO-K1 Gal4-SF-1 LBD luciferase reporter; % increase over DMSO SF-1-specific signal. activation, % at 10 µM. 65,000 compounds, 1.9% hits. AID 522;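 active = activation above the mean activation of all tested compounds plus 3 SD, cut at about 50% in these data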
# Target sequence (Q13285 whole entry, looked up, the tested form may be a part): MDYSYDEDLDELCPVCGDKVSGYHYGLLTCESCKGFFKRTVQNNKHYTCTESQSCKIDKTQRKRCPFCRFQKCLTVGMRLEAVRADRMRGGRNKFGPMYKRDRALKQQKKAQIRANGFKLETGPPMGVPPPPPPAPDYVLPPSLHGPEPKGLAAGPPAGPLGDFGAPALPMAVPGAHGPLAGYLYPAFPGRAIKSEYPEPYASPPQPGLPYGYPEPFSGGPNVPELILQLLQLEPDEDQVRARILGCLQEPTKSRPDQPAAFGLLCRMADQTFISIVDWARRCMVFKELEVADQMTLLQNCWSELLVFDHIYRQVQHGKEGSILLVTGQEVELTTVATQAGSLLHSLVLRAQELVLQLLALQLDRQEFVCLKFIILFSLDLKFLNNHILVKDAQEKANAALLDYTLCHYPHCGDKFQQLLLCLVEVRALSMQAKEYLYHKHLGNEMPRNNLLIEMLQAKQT
#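 Assay system: CHO-K1 cells co-transfected with Gal4 DBD–human SF-1 LBD, 5xGal4 luciferase reporter / Input: 4,000 cells per well / Incubation: 20 h compound exposure at 37 °C after 1 h cell settling / Detection: SteadyLite luciferase luminescence / Control set: DMSO negative control and −SF1 background wells / Replication: one test per compound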
# JNK3 blocker – inhibitors of human JNK3 kinase. purified JNK3 kinase activity, HTS. inhibition, % at 8 µM. 60,000 compounds, 0.61% hits; in the data active = inhibition above about 17%;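 note: 0% = DMSO and 100% = reference inhibitor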
# HEK293 NFkB inh – lowers PMA/ionomycin-induced NF-kB signal in HEK293 cells | HEK-293 NF-kB luciferase reporter, luminescence | inhibition, % at 3 µM | 62,000 compounds, 0.21% hits | AID 465;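 active = inhibition above the mean of all tested compounds plus 3 SD, cut at about 40% in these data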;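 note: 0% = stimulated DMSO wells and 100% = 10 µM reference inhibitor 5653914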
#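 System: NF-kB luciferase reporter HEK-293 cells | Replication: Single test | Control set: DMSO vs reference inhibitor | Evaluation: % inhibition | Schedule: 1 h pretreatment, 16 h stimulation, 37 °C | Probe or stimulus: PMA with ionomycin | Compound dosing: One dose, 3 µM | Detection: Luciferase luminescence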
# D1 mod – D1 dopamine receptor (human) allosteric modulation. P21728. HEK293 D1, CRE-luciferase, dopamine EC30 potentiation; actives deviate in either direction. B-score at 10 µM. 58,000 compounds, 5.9% hits. AID 641;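 active = luminescence count or its row- and column-corrected plate score outside the 99.7% band of the plate's sample wells, on either side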
# RORa activator – RORA (human) activation; CHO-K1 Gal4-RORA LBD luciferase reporter, luminescence; percent increase over mock-subtracted basal signal; 65,000 compounds, 1.5% hits; activation, % at 10 µM; P35398;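 active = activation above the mean of all tested compounds plus 3 SD, cut at about 49% in these data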;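 note: 0% = DMSO-treated RORA cells and 100% = added signal equal to DMSO minus mock-transfected cells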
# D1 PAM confirm – confirmation of human D1 dopamine receptor allosteric modulators. shares compounds with D1 mod. HEK293 D1 CRE-luciferase, dopamine EC30 potentiation; active compounds read high. luminescence at 10 µM. 2,200 compounds, 88% hits;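 active = luminescence in either of two replicates above the same-plate mean plus 3 SD of the low-dose dopamine control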
# D1 no dopamine – D1 (human) signaling in absence of dopamine. shares compounds with D1 mod. HEK293 D1 CRE-luciferase, luminescence, no dopamine; active compounds read high. luminescence at 10 µM. 1,900 compounds, 0.8% hits. AID 646; in the data active = luminescence above about 3900
# Isoprot counter – alters isoproterenol CRE-luciferase response in HEK293 cells; shares compounds with D1 mod; HEK293 D1 CRE-luciferase, isoproterenol EC30 counter-screen; calls only at 10 µM; 2,200 compounds, 63% hits;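 active = luminescence in either replicate above plate mean of wells with a partly effective reference agonist dose plus 3 SD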;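 note: isoproterenol raises cAMP through native beta-adrenoceptor Gs so signal bypasses D1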
# An asterisk follows results filed as active; i = inactive; . = not tested or not shown; + = active, no number.
SMILES,SF1 activator,JNK3 blocker,HEK293 NFkB inh,D1 mod,RORa activator,D1 PAM confirm,D1 no dopamine,Isoprot counter
COc1ccc(S(=O)(=O)N(Cc2ccccc2)Cc2nc(-c3ccccc3)no2)cc1,-22,3,19,-0.53,-12,.,.,.
N#Cc1c(-c2ccccc2)nc(N2CCCCCC2)[nH]c1=O,18,9,2,13*,-9,26112*,1656,+
CCn1c(CSc2nc(C)cc(C)n2)nnc1SCC(=O)N1CCCc2ccccc21,-20,6,4,-0.02,10,.,.,.
COc1ccc(-c2cc(C(=O)N(C)Cc3ccccc3)no2)cc1OC,-2,-3,9,17*,19,18128*,.,+
C=CCSc1nc2ccccc2c(=O)[nH]1,13,-2,5,3*,-15,9580*,1792,i
CCCCn1c(=O)[nH]c(=O)c2c1nc(COC(=O)c1c(C)noc1C)n2CCC,17,5,13,6.2*,16,14616*,1628,+
COc1ccc(C2(C)NC(=O)N(Cc3cc(Cl)cc4c3OCOC4)C2=O)cc1OC (stereo not given),11,4,12,10*,6,22312*,1836,+
C=CCn1c2ccccc2c2nnc(SCC(=O)NC(C(=O)OC)C(C)C)nc21 (stereo not given),6,5,18,4.4*,12,7244*,1452,i
CSc1nc(NC(C)(C)C)nc(N2CCOCC2)n1,6,.,12,15*,-13,15276*,1464,+
CC(C)CC(=O)Nc1cccc(-c2nc3ccccc3o2)c1,0,8,17,0.85,-8,.,.,.
CC(C)OC(=O)C(C#N)c1nc2ccccc2nc1N1CCCC1 (stereo not given),-19,-6,.,10*,-23,20752*,1680,+
CCN1CCCC1CN(Cc1cc2ccc(C)c(C)c2[nH]c1=O)C(=O)Nc1ccccc1OC (stereo not given),8,-1,4,.,28,.,.,.
CCOc1nc(C)ccc1-c1noc(-c2ccccn2)n1,9,-1,10,8*,8,16720*,1708,+
CC(=O)c1cccc(NC(=O)N2CCC(c3nnc(SCC(N)=O)n3C)CC2)c1,5,-2,17,3.3*,0,4940,.,i
C/C=C/Cn1c(N(C)Cc2ccccc2)nc2c1c(=O)[nH]c(=O)n2C,-16,6,10,7.3*,-6,21832*,1976,+
CCCn1c(SCC(=O)N2c3ccccc3Sc3ccccc32)nc2c1c(=O)n(C)c(=O)n2C,-10,-4,3,0.15,18,.,.,.
COc1ccc2c(Cl)c(C(N)=O)sc2c1,-1,18*,4,7.3*,15,15304*,1792,+
CCOc1cc(-c2noc(CCC(=O)Nc3cccnc3)n2)ccc1OC,4,-4,4,18*,-18,17716*,1472,+
CCc1nc(N2CCOCC2)c(C#N)c2c1COC(C)(C)C2,-10,-6,20,5.6*,-1,15288*,.,+
COc1ccccc1NC(=O)N1CCN(c2cc(-c3ccccc3)nc3ncnn23)CC1,2,0,15,0.3,-24,.,.,.
COc1cc(-c2nc(S(=O)(=O)c3ccccc3)c(N3CCOCC3)o2)cc(OC)c1OC,-17,.,20,5.1*,-16,11504*,1656,+
N#Cc1nc(-c2cccs2)oc1NCc1ccco1,-13,3,9,9.2*,-10,14284*,.,+
CCCCCn1c(NCc2ccco2)nc2ccccc21,34,1,15,6.3*,-9,12176*,1460,i
CCSc1nncn1/N=C/c1ccc(OC)c(OC)c1,44,-4,7,8.3*,23,15592*,1796,+
COc1ccc2c(c1)c1ncn(Cc3ccco3)c(=O)c1n2C,10,19*,20,7.5*,0,12892*,1532,+
SMILES,SF1 activator,JNK3 blocker,HEK293 NFkB inh,D1 mod,RORa activator,D1 PAM confirm,D1 no dopamine,Isoprot counter
c1coc(CNc2ncnc3sc4c(c23)CCCCC4)c1,7,11,5,11*,-9,11680*,1516,+
Cn1c(=O)c2c(nc(N3CCN(Cc4ccccc4)CC3)n2CCSc2ncccn2)n(C)c1=O,-3,2,7,-0.14,27,.,.,.
CSc1nncn1/N=C/c1cc(Cl)ccc1F,4,-4,23,1.7,-1,.,.,.
CCc1ccc2oc(=O)cc(CN3CCOCC3)c2c1,-8,5,1,5.9*,-13,13788*,1736,i
CN1CCN(C(=O)c2ccccc2NC(=O)Cc2ccccc2)CC1,1,2,10,1.6,22,.,.,.
CC(C)N(C(=O)CSc1nnnn1C1CCCC1)C(C)C,7,1,6,-0.97,-14,.,.,.
COc1ccc(C(=O)N2CCc3cc(OC)c(OC)cc3C2)cc1OC,-5,3,8,3.7*,6,9712*,1376,+
COC(=O)c1[nH]c2cccc(Cl)c2c1NC(=O)CN(C)C1CCCCC1,-7,-2,4,11*,-11,16352*,1684,+
c1cncc(-c2nnc(-c3cccs3)o2)c1,16,.,11,0.11,14,.,.,.
CN(C1CCS(=O)(=O)C1)S(=O)C12CC3CC(CC(C3)C1)C2 (stereo not given),-3,0,1,0.42,3,.,.,.
O=C(CSc1nc2ccccc2c(=O)n1CC1CCCO1)NCC1CCCO1 (stereo not given),3,0,19,0.076,8,.,.,.
O=C(O)CCC(=O)N1CCc2cc(S(=O)(=O)NC3CCCc4ccccc43)ccc21 (stereo not given),-8,0,10,0.8,0,.,.,.
NC(=O)C1CCN(c2nc(-c3ccccc3)nc3ccccc23)CC1,-5,9,8,15*,0,24116*,1564,+
CC(=NCc1cccnc1)C1=C(O)c2ccccc2C1=O,-11,37*,18,3*,11,5700*,2088,i
COC(=O)c1ccccc1NC(=O)C1CCCC1,-7,-5,0,6.6*,4,9916*,1688,+
COc1cccc(OCCOc2c(OC)cccc2OC)c1,-1,-1,5,-0.31,3,.,.,.
Cc1ccc2nc(SC(C)C(=O)N3CCCC3)[nH]c2c1 (stereo not given),28,-6,0,0.52,22,.,.,.
